Source: ChEMBL document CHEMBL3085749, “Design, optimization, and biological evaluation of novel keto-benzimidazoles as potent and selective inhibitors of phosphodiesterase 10A (PDE10A)” (J Med Chem, 2013)

Columns and labels:
Type in all cases: ADME, organism-based
[1] = Oral bioavailability in Sprague-Dawley rat at 10 mg/kg by LC-MS/MS analysis; conditions: in vivo
Method in brief: (§1)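 Fed male Sprague−Dawley rats. Vehicle for iv was 100% DMSO; for po and ip it was 1% Tween and 2% HPMC with methanesulfonic acid, pH 2.2. Reported parameters are Cl (L/h/kg), Vss (L/kg), AUC (μM·h), T1/2 (h) and %F.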

[2] = Volume of distribution at steady state in Sprague-Dawley rat at 2 mg/kg, iv by LC-MS/MS analysis; design: dose 2 mg/kg, route intravenous; conditions: in vivo, read-out: Vdss
[3] = AUC in Sprague-Dawley rat at 10 mg/kg, po by LC-MS/MS analysis; design: dose 10 mg/kg, route oral; conditions: plasma; method in brief: as §1
[4] = AUC in Sprague-Dawley rat at 2 mg/kg, iv by LC-MS/MS analysis; design: dose 2 mg/kg, route intravenous; conditions: plasma
[5] = AUC in Sprague-Dawley rat at 5 mg/kg, po by LC-MS/MS analysis; design: dose 5 mg/kg, route oral; conditions: plasma
[6] = Oral bioavailability in Sprague-Dawley rat at 5 mg/kg by LC-MS/MS analysis; conditions: in vivo

A bioavailability [1] of 52%, a Vd [2] of 1.28 L/kg and an AUC [3] of 11.7 µM·h were found for `O=C(c1ccc(Oc2nccnc2N2CCC(O)CC2)cc1)c1nc2ccccc2[nH]1` in this work. For the same compound, the AUC [4] was 4.5 µM·h.

A Vd [2] of 0.165 L/kg, an AUC [5] of 79.2 µM·h and an AUC [4] of 62.1 µM·h were found for `CC(=O)N1CCN(c2nccnc2Oc2ccc(C(=O)c3nc4ccccc4[nH]3)cc2)CC1` in this work. For the same compound, the bioavailability [6] was 56%.
